Screening data as filed in PubChem BioAssay.
PvdQ acylase: blocks Pseudomonas aeruginosa PvdQ acylase activity; purified PvdQ acylase, fluorescence plate reader; inhibition, % at 10 µM; hit rate 0.063% among 340,000; in the data active = inhibition above about 30%, passing the limit was not always enough
IMP-1 inh: inhibitors of Pseudomonas aeruginosa IMP-1 metallo-beta-lactamase; inhibition, % at 5.6 µM; purified IMP-1, nitrocefin hydrolysis, epi-absorbance fluorescence; hit rate 0.45% among 290,000;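 active = inhibition above the mean plus 3 SD of all compounds in the same screening run, cut at about 4.5% in these data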
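System: Purified IMP-1 | Read-out basis: Percent enzyme inhibition | Controls: IMP-1 with DMSO as 0%, enzyme-free DMSO as 100% | Replicates: One well per compound | Doses: 5.6 µM nominal single concentration | Detection: Epi-absorbance fluorescence, 480 nm excitation, 530 nm emission | Incubation: 25 °C, 15 min preincubation, 25 min reaction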
VIM-2 inh: inhibitors of Pseudomonas aeruginosa VIM-2 metallo-beta-lactamase. purified VIM-2, nitrocefin hydrolysis, epi-absorbance fluorescence. inhibition, % at 5.6 µM. hit rate 0.89% among 290,000. AID 1527;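 active = inhibition above the mean of all tested compounds plus 3 SD, cutoff set per screening run, cut at about 7.5% in these data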;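 also: red hydrolysis product quenches plate fluorescence so inhibitors raise well fluorescence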
HKDC1 inhibitor: inhibitors of human hexokinase HKDC1; recombinant HKDC1, G6PDH/diaphorase resazurin coupled fluorescence; inhibition, % at 20 µM; hit rate 0.16% among 340,000;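 active = inhibition above about 35% when tested at 20 µM, limit read from the data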
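test system = in-house recombinant HK5 (HKDC1) enzyme | amount = HKDC1 at 5 µg/mL | control set = DMSO-enzyme wells negative, buffer-substituted wells positive | compound = one dose of 20 µM, 1% DMSO | schedule = reaction time 90 min, room temperature, protected from light | technique = resorufin fluorescence at 613 nm | reagent = glucose with 1 mM ATP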
beta cell repl: inducers of beta-cell replication in MIN6 cells; MIN6 cells proliferation, ATPlite luminescence, 48 h; cells starved in 0.2% serum; 100% = growth in 10% serum; proliferation, % at 10 µM; hit rate 0.29% among 330,000; AID 2380;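 active = compounds whose signal lies at least 3.5 SD above the mean of all wells on their plate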
ATG4B inhibitor: blocks human ATG4B protease cleavage of LC3 substrate; AID 504462; Q9Y4P1; ATG4B cleavage of LC3-PLA2, NBD-HPC fluorescence, 1 h; hit rate 0.51% among 340,000; inhibition, % at 8.33 µM; in the data active = inhibition above about 40%
Target sequence (Q9Y4P1 whole entry, looked up): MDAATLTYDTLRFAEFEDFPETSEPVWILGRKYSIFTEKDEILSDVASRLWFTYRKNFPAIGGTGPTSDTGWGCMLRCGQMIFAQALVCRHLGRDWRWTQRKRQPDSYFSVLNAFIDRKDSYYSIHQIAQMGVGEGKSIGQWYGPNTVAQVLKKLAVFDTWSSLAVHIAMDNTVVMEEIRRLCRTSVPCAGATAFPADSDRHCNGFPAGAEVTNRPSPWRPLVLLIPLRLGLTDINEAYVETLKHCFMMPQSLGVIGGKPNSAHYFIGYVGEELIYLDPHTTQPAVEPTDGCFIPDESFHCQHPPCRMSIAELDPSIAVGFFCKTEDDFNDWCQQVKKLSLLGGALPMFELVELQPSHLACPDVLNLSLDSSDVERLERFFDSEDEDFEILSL
Numbers stand for hits; - = inactive; . = not tested or not shown. Hits are enriched below; roughly 2% of the tested compounds scored in any of these assays.

SMILES	PvdQ acylase	IMP-1 inh	VIM-2 inh	HKDC1 inhibitor	beta cell repl	ATG4B inhibitor
O=C(COC(=O)c1cccc(F)c1)Nc1ccc2c(c1)OCCO2	-	.	.	-	-	-
CN1C(=O)c2cccc3c(N(C)C)ccc(c23)C1=O	-	-	9.8	-	-	-
COc1cccc(C(=O)Nc2cc(C(=O)NCc3ccc(C)cc3)ccc2N2CCC3(CC2)CC(c2cccc(Br)c2)=NO3)c1	-	.	.	-	-	-
O=C(NCc1ccco1)c1ccccc1SCC(=O)N1CCCC1	-	.	.	-	-	-
COc1ccc([C@H]2CC(=O)C=C(c3ccc(C)c4ccccc34)C2)cc1	-	.	.	-	-	-
Fc1ccc(-c2n[nH]c(=S)n2-c2ccc3c(c2)OCCO3)cc1	-	-	9.2	-	-	-
CC(C)CN(CC(C)C)C(=O)C12CCC(C)(C(=O)C1)C2(C)C (stereo not drawn)	-	-	-	-	-	-
CSc1nnc2c3cc(C)ccc3n(Cc3ccccc3)c2n1	-	-	-	-	-	-
CCn1cc(CN2CCC(n3nccc3NC(=O)CCc3ccccc3)CC2)cn1	-	-	-	-	-	-
CSc1ccccc1C(=O)N1CCC2(CC1)CC(=O)c1ccccc1O2	-	.	.	-	-	-
Cc1ccc(S(=O)(=O)c2cc3ccccc3oc2=Nc2ccc3c(c2)OCCO3)cc1	-	-	-	-	0.0	-
CC(C)N(Cc1ccccc1)C(=O)CN1C(=O)NC(Cc2ccccc2)(c2ccccc2)C1=O (stereo not drawn)	-	-	-	-	-	-
Cn1cccc1C(=O)NNC(=O)COc1ccccc1Cl	-	.	.	-	-	-
N[C@@H](Cc1cc(I)c(Oc2cc(I)c(O)c(I)c2)c(I)c1)C(=O)O	.	.	.	-	-	45
ON(CCc1ccncc1)Cc1ccccc1	-	.	.	-	.	-
COC(C[C@@H](O)[C@@H](C)[C@@H](O)COCc1ccccc1)OC	-	.	.	-	-	-
Fc1ccccc1CSc1nncn1NCc1cccs1	-	4.8	-	-	-	-
CCOC(=O)c1cnc(-n2nc(C)cc2C)nc1Nc1ccccc1OC	.	-	-	.	.	.
CC(C)(C)NC(=O)c1cc(Cl)ccc1[N+](=O)[O-]	36	-	-	-	-	-
CCC(=O)OC1(C)C(=O)C=C2C=C(c3ccsc3)OC=C2C1=O (stereo not drawn)	-	.	.	-	-	82
COc1ccc(C(=O)NC(=S)Nc2ccc([N+](=O)[O-])cc2C)cc1OC	-	-	-	-	-	-
Cc1cccc(NC2=NCC(=O)N2Cc2ccccc2)c1	-	8.6	-	-	-	-
COC(=O)c1sc(-c2cccs2)cc1N	-	13	-	-	-	-
CCC(C(=O)NCc1ccccc1OC)n1nc(C)n2c(cc3occc32)c1=O (stereo not drawn)	-	-	-	-	-	-
CN(C)CC1CCC/C(=C\c2ccc(OC(=O)/C=C/c3ccccc3)cc2)C1=O (stereo not drawn)	-	.	.	-	.	-
SMILES	PvdQ acylase	IMP-1 inh	VIM-2 inh	HKDC1 inhibitor	beta cell repl	ATG4B inhibitor
O=C(NC(=S)NCCC1=CCCCC1)c1ccccc1Br	-	-	25	-	-	-
O=C(CSc1nc(-c2ccc(F)cc2)nc2c1Cc1ccccc1O2)Nc1cccc(C(=O)O)c1	-	-	-	57	.	-
COC(=O)c1cc(S(=O)(=O)NCCc2ccc(SC)cc2)c[nH]1	-	34	-	-	-	-
COc1ccc(-n2cccc2/C=C2\C(=N)N3N=C(C(C)C)SC3=NC2=O)cc1	-	-	-	-	-	-
Cc1ccc(-n2c(-c3cn(C)nc3C)n[nH]c2=S)cc1	.	-	8.9	.	-	.
COc1ccc(/C=C2\SC(=S)N(C(Cc3ccccc3)C(=O)O)C2=O)cc1 (stereo not drawn)	-	-	-	-	-	-
CCOC(=O)c1c(C)oc2c(F)c(F)c(F)c(F)c2c1=O	-	8.8	-	-	-	-
Cc1ccc[n+](CC(=O)Nc2ccc(Cl)c([N+](=O)[O-])c2)c1	-	-	8.9	-	-	-
O=C(NCC(F)(F)F)c1ccc(S(=O)(=O)N2CCN(C(=O)C3CCCO3)CC2)cc1 (stereo not drawn)	-	.	.	-	-	-
Cc1occc1-c1n[nH]c(=S)n1-c1ccccc1	-	-	8.7	-	-	-
CS(=O)(=O)N1CCN(CC(=O)NC2CCCCC2)CC1	-	-	-	-	-	-
CCOC(=O)c1cnc(-n2nc(C)cc2C)nc1NC1CCCC1	-	-	8.4	-	-	-
CCOC(=O)c1cnc(-n2nc(C)cc2C)nc1Nc1ccc(OC)cc1	-	-	11	-	-	-
CC(C)(C)C1CCc2c(sc(NC(=O)c3cc(C4CC4)on3)c2C#N)C1 (stereo not drawn)	-	4.9	-	-	-	-
Cc1c(NC(=S)N/N=C/c2cccc(O)c2)c(=O)n(-c2ccccc2)n1C	-	-	10	-	-	-
COc1ccc(C2=NOC(Cn3nc(-c4ccccc4)cc3C(=O)NCc3cccc(Br)c3)C2)cc1 (stereo not drawn)	-	.	.	-	-	-
COc1cccc(NC(=O)Cn2c3ccc(F)cc3c3nc4n(c(=O)c32)CCCS4)c1	-	6.5	-	-	-	-
Cc1ccc2oc(=O)c3cc(C(=O)NCCCN4CCc5ccccc5C4)sc3c2c1	-	-	-	-	-	-
Cc1oc2ccc(O)cc2c1C(=O)c1ccccc1	-	-	-	-	-	-
OCC1OC(Oc2cccc3ccccc23)C(O)C(O)C1O (stereo not drawn)	-	-	-	-	-	-
C=CCn1c2ccccc2c2nnc(SCCCn3c(=O)[nH]c4ccccc43)nc21	-	-	-	-	.	-
Cc1coc2c(C)c3oc(=O)c(CCC(=O)NCCN4CCOCC4)c(C)c3cc12	-	-	8.2	-	-	-
O=c1nc2ccc(Cl)cn2c2ccc(S(=O)(=O)N3CCOCC3)cc12	-	-	11	-	-	-
Cc1c(CCC(=O)NCCCn2ccnc2)c(=O)oc2c(C)c3occ(C(C)(C)C)c3cc12	-	-	8.1	-	-	-
N=C1SCC(=O)N1c1ccc(Cl)cc1	-	-	-	-	-	-
SMILES	PvdQ acylase	IMP-1 inh	VIM-2 inh	HKDC1 inhibitor	beta cell repl	ATG4B inhibitor
COc1ccc(CNC(=O)Cn2nc([N+](=O)[O-])c(Br)c2C)cc1OC	-	-	-	-	-	-
Cn1cc(Cl)c(-c2n[nH]c(=S)n2-c2ccc(F)cc2)n1	-	-	11	-	-	-
CCn1ncc([N+](=O)[O-])c1C(=O)Nc1c(C)nn(Cc2ccc(F)cc2)c1C	-	-	-	-	-	-
O=C(Nc1cccc(S(=O)(=O)N2CCCCC2)c1)C1CC(=O)N(c2ccc3c(c2)OCCO3)C1 (stereo not drawn)	-	-	-	-	-	-
Nc1ccc(NC(=O)NC2CCCCC2)cc1[N+](=O)[O-]	-	-	-	-	-	-
COC(=O)c1cc(=O)n(Cc2ccccc2)c(=NCc2ccccc2)s1	.	-	-	.	-	.
CCOC(=O)c1ccc(N2C(=O)C(C)=C(C)C2=O)cc1	38	-	-	-	-	-
CCOC(=O)c1cnc(-n2nc(C)cc2C)nc1NCCc1ccccc1	-	-	9.6	-	-	-
CCN(CC)S(=O)(=O)c1cc(NC(=O)c2ccc(-n3cncn3)c([N+](=O)[O-])c2)ccc1C	-	-	-	-	-	-
